SUMO1-SIM PPI – modulators of human SUMO1-mediated protein-protein interactions. actives 0.33% (n = 360,000). P63165. SUMO1 binding to a labelled peptide, TR-FRET, 1 h. inhibition, % at 20 µM; in the data active = inhibition above about 37%
Target sequence (P63165 whole entry, looked up): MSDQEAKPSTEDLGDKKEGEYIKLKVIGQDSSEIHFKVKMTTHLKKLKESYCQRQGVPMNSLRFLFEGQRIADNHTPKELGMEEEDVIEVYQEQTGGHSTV
Scp1 inh – inhibitors of human Scp-1 phosphatase. Recombinant Scp1, phosphopeptide, malachite green phosphate absorbance. actives 0.88% (n = 340,000). inhibition, % at 20 µM. Q9GZU7;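 active = inhibition above about 50% at 20 µM, limit read from the data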
Target sequence (Q9GZU7 76-261 limits assumed): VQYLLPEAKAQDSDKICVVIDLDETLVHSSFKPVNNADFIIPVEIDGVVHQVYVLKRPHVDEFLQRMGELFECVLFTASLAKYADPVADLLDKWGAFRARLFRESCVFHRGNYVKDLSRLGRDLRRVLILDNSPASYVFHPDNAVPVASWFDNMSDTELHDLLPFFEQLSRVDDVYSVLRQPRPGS
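assay system = SCP-1 phosphatase catalytic domain, residues 76-261 | buffer or medium = 50 mM Tris acetate pH 5.5, 0.005% Tween-20, 10 mM MgCl2 | incubation = enzyme reaction 45 min at room temperature, colour 5 min, stabilisation 30 min | signal = Phosphate-binding colour reagent, absorbance read at 630 nm | measure = % inhibition at 20 µM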
DNMT1 block – inhibitors of human DNMT1; DNMT1 molecular beacon, Hinp1I cleavage, fluorescence; inhibition (reported as % activation of signal), % at 10 µM; P26358; actives 0.83% (n = 360,000); in the data active = inhibition above about 50%
STEP inh – STEP (human) phosphatase inhibition; P54829; recombinant STEP, OMFP fluorogenic substrate, fluorescence; inhibition, % at 20 µM; actives 0.25% (n = 360,000);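 active = inhibition at 20 µM, scaled per plate between control wells, above about 37%, limit read from the data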
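Also added – OMFP at 25 µM · Test system – STEP tyrosine phosphatase · Technique – FITC-channel fluorescence of OMFP product · Schedule – 20 min at room temperature, dark · Evaluation – control-normalized % inhibition with plate pattern correction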
NadD block – blocks S. aureus nicotinate mononucleotide adenylyltransferase | actives 0.78% (n = 360,000) | purified NadD enzyme, colorimetric absorbance read-out | inhibition, % at 20 µM; in the data active = inhibition above about 26%
LMPTP inh – LMPTP (human) inhibition | P24666 | recombinant LMPTP-A, OMFP fluorogenic substrate, fluorescence intensity | inhibition, % at 20 µM | actives 0.22% (n = 360,000) | AID 651560;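 active = compounds that cut the enzyme signal by at least half of the control window in the single-dose screen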
Target sequence (P24666 whole entry, looked up): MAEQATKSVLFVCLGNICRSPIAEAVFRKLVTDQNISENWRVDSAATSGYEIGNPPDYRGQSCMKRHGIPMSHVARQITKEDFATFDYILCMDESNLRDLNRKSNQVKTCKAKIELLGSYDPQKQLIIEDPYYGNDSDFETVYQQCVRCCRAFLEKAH
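Assay system: LMPTP-A enzyme. Input: 0.625 nM LMPTP-A final. Probe or stimulus: 400 µM OMFP. Compound dosing: single 20 µM dose. Schedule: 50 min dark incubation at room temperature. Detection: fluorescence intensity of OMFP turnover product. Read-out: percent inhibition versus substrate-only and uninhibited controls. Benchmarks: no-enzyme low control, uninhibited high control.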
Scp1 confirm – Scp-1 (human) inhibition, single-dose confirmed; recombinant SCP-1 catalytic domain, phosphate release, malachite green absorbance; actives 61% (n = 2,500); shares compounds with Scp1 inh; inhibition, % at 20 µM
MG interference – colorimetric interference in Scp-1 counter-screen | AID 540313 | shares compounds with Scp1 inh | Colorimetric interference counterscreen, malachite green absorbance 630 nm | 2,500 tested, under 10 active | apparent inhibition (interference), % at 20 µM;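 note: compounds added after enzyme reaction finished so only phosphate colour detection is probed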
Scp1 DSF – Scp-1 (human) binding by thermal shift; actives 25% (n = 1,500); AID 540329; Recombinant SCP1, Sypro Orange thermal shift Tm; thermal shift relative to vanadate control, % at 40 µM; shares compounds with Scp1 inh;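 active = substances whose mean melting-temperature shift, as a percentage of the reference inhibitor's shift, reaches about 5.3%, limit read from the data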
DNMT1 confirm – confirmation of human DNMT1 inhibitors. shares compounds with DNMT1 block. DNMT1 molecular beacon HinP1I cleavage, fluorescence. inhibition, % at 10 µM. actives 8% (n = 2,300). AID 602385;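 active = average inhibition of at least 30% in the single-concentration confirmation test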
DNMT1 interf – counter-screen for DNMT1 inhibitors: spectral interference. shares compounds with DNMT1 block. DNMT1 molecular beacon spectral interference counterscreen, fluorescence 485/520. activation (fluorescence interference), % at 10 µM. actives 1% (n = 2,300);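 active = activation of at least 30% at 10 µM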;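 note: DNMT1 catalytic domain with a HinP1I cleavage step and a FAM/dabcyl DNA beacon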
Hits are given with their value; n = inactive; x = no result given. Only some compounds are listed: those with a hit (about 2.4% of all), similar ones and a draw of the others.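 Rule for the calls, unless noted: active = inhibition of at least 30% at 20 µM; inactive = the rest.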

SMILES	SUMO1-SIM PPI	Scp1 inh	DNMT1 block	STEP inh	NadD block	LMPTP inh	Scp1 confirm	MG interference	Scp1 DSF	DNMT1 confirm	DNMT1 interf
O=C(CSc1ccsc1[N+](=O)[O-])Nc1cc(F)ccc1F	n	72	70	n	n	n	66	n	8.1	n	n
Cc1cccc(-n2nc(C)c3c(C(=O)O)cc(-c4cccs4)nc32)c1	n	n	n	n	n	n	x	x	x	x	x
N#CCCN(Cc1ccccc1)C(c1ccnc2ccccc12)c1nnnn1-c1ccc2c(c1)OCCO2 (stereo unspecified)	n	x	x	x	n	n	x	x	x	x	x
O=C(O)c1cccc(NC(=O)c2ccc(COc3ccc(Cl)cc3)cc2)c1	n	n	n	n	n	n	x	x	x	x	x
C=CCN1C(=O)/C(=C2/Sc3ccccc3N2CCCS(=O)(=O)O)SC1=S	n	86	67	n	n	n	64	n	13	n	n
O=c1[nH]c(C2CCCN(S(=O)(=O)c3ccccc3)C2)nc2c1nnn2Cc1ccccc1 (stereo unspecified)	n	n	n	n	n	n	x	x	x	x	x
CC(C)CN1CCC(=O)NC1=S	n	n	n	n	n	n	x	x	x	x	x
Cc1ccc(-c2cc(C(=O)NCc3ccco3)c3ccccc3n2)o1	n	77	92	n	n	n	71	n	n	n	n
O=C(O)c1cc(-c2ccco2)nc2ccccc12	n	59	61	n	n	n	43	n	n	n	n
COc1ccc(Br)cc1CNC(=O)C1CCCN(S(=O)(=O)N2CCC(C)CC2)C1 (stereo unspecified)	n	x	n	n	n	n	x	x	x	x	x
N#C/C(=C/N1CCOCC1)c1ccccc1	n	n	n	n	n	n	x	x	x	x	x
C=C(C)C(=O)Nc1cccc(C2=NOC3(C2)C[C@H](C(N)=O)N(C(=O)c2ccccc2)C3)c1 (stereo partly specified)	n	88	91	n	n	n	65	n	n	n	n
O=C(Cn1c(=O)n(Cc2ccco2)c(=O)c2c3c(sc21)CCCCC3)c1ccccc1	n	56	72	n	35	n	n	n	x	n	n
Cc1nn(-c2ccc(F)cc2)c(Cl)c1/C=N/NC(=O)c1cccc(S(=O)(=O)N2CCCC2)c1	n	50	75	n	n	n	35	n	n	n	n
COc1ccccc1OCCOc1ccc(/C=C2/C(=N)N3OC(C)=CC3=NC2=O)cc1OC	n	97	88	n	n	n	68	n	n	n	n
O=c1c(Cl)c(N/N=C/c2ccc(Br)cc2)cnn1-c1ccccc1	n	59	90	n	n	52	61	n	n	n	n
C[C@@H](NC(=O)/C(C#N)=C/c1ccc(O)c(O)c1)c1ccccc1	n	n	n	n	n	n	x	x	x	x	x
O=C(CN1C(=O)NC2(CCCc3ccccc32)C1=O)NCc1ccc(Cl)cc1Cl (stereo unspecified)	n	n	n	n	n	n	x	x	x	x	x
CCOC(=O)Cc1csc(SCC(=O)Nc2sc3c(c2C(N)=O)CCC3)n1	n	83	95	n	n	n	68	n	6.6	n	n
CC(=O)N(CN1C(=O)c2ccccc2C1=O)c1cccc(C)c1	n	n	n	n	n	n	x	x	x	x	x
O=C(COC(=O)C1CC2C=CC1C2)NCc1ccco1 (stereo unspecified)	n	71	89	n	n	n	70	n	n	n	n
CC(=O)N(c1ccc(C(F)(F)F)cc1)S(=O)(=O)c1ccc(N2C(=O)CCC2=O)cc1	n	n	n	n	n	n	x	x	x	x	x
N=c1n(CCO)c2ccccc2n1CCOc1ccccc1	n	n	n	n	n	n	x	x	x	x	x
O=C(COc1ccc(/C=N/NS(=O)(=O)c2ccccc2)cc1)Nc1ccccc1	n	n	n	n	n	n	x	x	x	x	x
CCC(=O)Nc1cc(C(=O)O)ccc1S(=O)(=O)c1ccc(C)cc1	n	67	63	n	n	n	57	n	n	n	n
SMILES	SUMO1-SIM PPI	Scp1 inh	DNMT1 block	STEP inh	NadD block	LMPTP inh	Scp1 confirm	MG interference	Scp1 DSF	DNMT1 confirm	DNMT1 interf
CCN(CC(=O)Nc1c(F)cccc1F)C(=O)CCc1nc2sc3c(c2c(=O)[nH]1)CCCC3	n	65	54	n	n	n	59	n	9.0	n	n
Fc1ccc(-c2nc3c4ccccc4ccn3c2Cc2ccccc2C(F)(F)F)cc1	n	x	n	n	n	n	x	x	x	x	x
Cc1ccc(N(C)S(=O)(=O)c2ccc3c(c2)CC(C)N3C(=O)C2CC2)cc1 (stereo unspecified)	n	n	n	n	n	n	x	x	x	x	x
C[N+]1(C2CCC3CCC2C3O)CCCC1 (stereo unspecified)	n	n	n	n	n	n	x	x	x	x	x
CN(CC(=O)NC(=O)NCc1ccco1)Cc1nc2ccccc2c(=O)[nH]1	n	86	70	n	n	n	73	n	n	n	n
O=C(O)c1cc(-c2ccco2)nn1-c1cccc(Cl)c1	44	66	105	n	n	n	58	n	8.4	n	n
Clc1ccc(Nc2ncnc3c2cnn3-c2ccccc2)cc1	n	n	n	n	n	n	x	x	x	x	x
O=C(O)c1cccc(-n2cccc2/C=C2\SC(=O)N(Cc3ccccc3F)C2=O)c1	n	93	91	n	n	n	81	n	n	n	n
O=C(Nc1ccc(-c2nc3ccccc3s2)c(O)c1)C1=COCCO1	n	98	70	n	n	53	71	n	9.9	n	n
S=c1[nH]nc(-c2cc(-c3ccco3)[nH]n2)n1-c1ccccc1Cl	n	75	73	n	n	n	31	n	11	n	n
Cc1cc2oc(=O)cc(-c3cc4ccccc4o3)c2cc1O	n	91	81	n	n	66	79	n	n	n	n
COc1cccc(/C=c2\sc3nc(-c4cccs4)nn3c2=O)c1OC	n	n	n	n	n	n	x	x	x	x	x
Brc1ccc(-c2nn3c(-c4ccco4)nnc3s2)o1	n	52	84	n	n	n	n	n	x	n	n
O=C(O)c1cccc(-n2cccc2/C=C2/SC(=O)N(CC(=O)N3CCCC3)C2=O)c1	n	67	70	n	n	n	54	n	n	n	n
Cc1sc(NC(=O)CSc2nnc(COc3ccccc3)n2C)c(C#N)c1C	n	n	n	n	n	n	x	x	x	x	x
